According to ChEMBL document CHEMBL2034871, “First-in-class, dual-action, 3,5-disubstituted indole derivatives having human nitric oxide synthase (nNOS) and norepinephrine reuptake inhibitory (NERI) activity for the treatment of neuropathic pain” (J Med Chem, 2012):
pIC50: −log10 of the molar value.

How the values were obtained:
[1] = target: Nitric oxide synthase, inducible (Homo sapiens, UniProt P35228); experiment: Inhibition of human iNOS expressed in baculovirus-infected insect sf9 cells assessed as conversion of [3H]-L-arginine to [3H]-L-citrulline preincubated for 15 mins with compound measured after 45 mins by scintillation counting
[2] = target: Sodium-dependent noradrenaline transporter (Homo sapiens, UniProt P23975); experiment: Displacement of [3H]nisoxetine from human NET expressed in CHO cells after 120 mins by scintillation counting; type: cell-based
In short: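 Membranes from hNET-transfected CHO cells (20 μg protein) incubated 120 min at 4 °C with 1 nM [3H]nisoxetine in 50 mM Tris-HCl pH 7.4, 120 mM NaCl, 5 mM KCl. Nonspecific binding defined with 1 μM desipramine. Filtered on PEI-soaked GF/B and counted.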

Cytochrome P450 1A2 = target: T1, Cytochrome P450 1A2 (Homo sapiens, UniProt P05177); experiment: Inhibition of CYP1A2; type: ADME
T1 sequence (P05177 whole entry): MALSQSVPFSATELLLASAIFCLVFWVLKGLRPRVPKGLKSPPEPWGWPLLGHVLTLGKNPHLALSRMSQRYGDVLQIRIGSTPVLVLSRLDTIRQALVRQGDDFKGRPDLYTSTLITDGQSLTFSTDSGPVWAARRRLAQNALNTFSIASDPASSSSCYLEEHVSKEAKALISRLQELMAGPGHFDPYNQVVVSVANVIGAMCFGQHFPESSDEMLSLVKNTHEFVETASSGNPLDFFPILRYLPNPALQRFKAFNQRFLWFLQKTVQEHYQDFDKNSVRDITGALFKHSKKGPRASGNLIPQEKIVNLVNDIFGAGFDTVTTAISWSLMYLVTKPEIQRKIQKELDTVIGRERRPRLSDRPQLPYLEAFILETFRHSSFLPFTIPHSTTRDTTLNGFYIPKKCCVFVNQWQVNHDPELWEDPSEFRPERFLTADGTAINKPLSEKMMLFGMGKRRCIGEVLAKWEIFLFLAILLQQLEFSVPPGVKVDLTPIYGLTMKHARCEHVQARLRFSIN

Cytochrome P450 2C9 = Cytochrome P450 2C9 (Homo sapiens, UniProt P11712); experiment: Inhibition of CYP2C9; type: ADME
Cytochrome P450 2C19 = Cytochrome P450 2C19 (Homo sapiens, UniProt P33261); experiment: Inhibition of CYP2C19; type: ADME
Cytochrome P450 3A4 = Cytochrome P450 3A4 (Homo sapiens, UniProt P08684); experiment: Inhibition of CYP3A4; type: ADME
[3] = Vasoconstrictive activity in U46619 precontracted human arteries assessed as inhibition of acetylcholine-induced vasorelaxation at 100 uM after 50 mins; type: tissue-based, Artery
In short: (§1)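 Human resistance artery rings (~2 mm) from surgical tissue, wire-mounted in myograph baths of Krebs PSS at 37 °C, gassed with 95% O2/5% CO2. […] Compound given 50 min with or without L-arginine, then U46619 preconstriction and ACh curves (1×10⁻¹⁰ to 1×10⁻⁵ M). Responses as % of maximal U46619 contraction.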

[4] = Vasoconstrictive activity in U46619 precontracted human arteries assessed as inhibition of acetylcholine-induced vasorelaxation at 100 uM after 50 mins in presence of L-arginine; type: tissue-based, Artery; in short: as §1
Rattus norvegicus [5] = experiment: Antihyperalgesic activity in L5/L6 SNL Sprague-Dawley rat model of […] model assessed as reversal of thermal hyperalgesia at 30 mg/kg, ip measured after 30 mins; type: functional; conditions: route intraperitoneal
In short: (§2)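 Sprague-Dawley rats under halothane had L5 and L6 spinal nerves tightly ligated with 4-0 silk distal to the DRG, then recovered singly housed. Drug given intraperitoneally. Mechanical withdrawal threshold and radiant-heat withdrawal latency of the affected hind paw were measured.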

Rattus norvegicus [6] = experiment: Antiallodynic activity in L5/L6 SNL Sprague-Dawley rat model of […] model assessed as reversal of mechanical force-induced allodynia at 30 mg/kg, ip measured after 30 mins; type: functional; conditions: route intraperitoneal; in short: as §2
Hepatocyte [7] = experiment: Metabolic stability in human liver hepatocytes assessed as compound turnover after 120 mins; type: ADME, cell-based; conditions: 2 h
Hepatocyte [8] = experiment: Metabolic stability in primates liver hepatocytes assessed as compound turnover after 120 mins; type: ADME, cell-based; conditions: 2 h
[9] = Metabolic stability in dog liver hepatocytes assessed as compound turnover after 120 mins; type: ADME, cell-based, Canis lupus familiaris, Hepatocyte; conditions: 2 h
Hepatocyte [10] = experiment: Metabolic stability in rat liver hepatocytes assessed as compound turnover after 120 mins; type: ADME, cell-based; conditions: 2 h
Cytochrome P450 2D6 = Cytochrome P450 2D6 (Homo sapiens, UniProt P10635); experiment: Inhibition of CYP2D6; type: ADME
[11] = target: Mu-type opioid receptor (Homo sapiens) (UniProt P35372); experiment: Inhibition of mu opioid receptor at 10 uM
In short: (§3)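 Broad in vitro receptor binding screen at one concentration, 10 μM. Specific binding taken as total minus nonspecific binding with excess unlabeled ligand. […] A reference compound was run concurrently in each assay.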

[12] = Inhibition of sigma receptor at 10 uM; in short: as §3
[13] = target: T2, Muscarinic acetylcholine receptor M1 (Homo sapiens) (UniProt P11229); experiment: Inhibition of human muscarinic M1 receptor at 10 uM; in short: as §3
T2 sequence (whole entry): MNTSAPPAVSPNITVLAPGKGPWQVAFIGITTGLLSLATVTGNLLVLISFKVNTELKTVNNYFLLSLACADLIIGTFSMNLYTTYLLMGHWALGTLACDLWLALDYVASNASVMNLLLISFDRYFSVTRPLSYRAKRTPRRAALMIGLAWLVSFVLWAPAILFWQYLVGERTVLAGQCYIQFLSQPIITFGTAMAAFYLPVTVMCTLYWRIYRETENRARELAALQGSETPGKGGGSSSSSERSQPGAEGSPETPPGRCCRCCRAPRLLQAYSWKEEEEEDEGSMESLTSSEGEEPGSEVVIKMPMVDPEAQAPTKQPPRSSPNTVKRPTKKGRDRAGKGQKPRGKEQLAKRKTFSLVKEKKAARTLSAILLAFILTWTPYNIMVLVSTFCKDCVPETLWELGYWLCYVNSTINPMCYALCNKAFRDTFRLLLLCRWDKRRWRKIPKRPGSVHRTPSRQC

[14] = target: T3, Muscarinic acetylcholine receptor M2 (Homo sapiens) (UniProt P08172); experiment: Inhibition of human muscarinic M2 receptor at 10 uM; in short: as §3
T3 sequence (whole entry): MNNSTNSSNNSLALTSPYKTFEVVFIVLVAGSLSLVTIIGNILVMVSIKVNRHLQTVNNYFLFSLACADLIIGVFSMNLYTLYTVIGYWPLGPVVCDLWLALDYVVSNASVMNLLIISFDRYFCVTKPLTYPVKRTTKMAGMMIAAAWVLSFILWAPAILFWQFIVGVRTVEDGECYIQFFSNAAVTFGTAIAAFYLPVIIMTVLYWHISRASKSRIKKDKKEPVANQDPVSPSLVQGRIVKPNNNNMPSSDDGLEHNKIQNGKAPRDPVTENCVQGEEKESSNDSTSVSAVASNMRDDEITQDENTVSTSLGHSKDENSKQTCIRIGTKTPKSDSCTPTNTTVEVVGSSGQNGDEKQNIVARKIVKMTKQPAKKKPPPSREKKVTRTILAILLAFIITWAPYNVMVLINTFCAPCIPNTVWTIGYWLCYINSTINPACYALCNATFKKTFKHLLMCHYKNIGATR

[15] = target: Muscarinic acetylcholine receptor M3 (Homo sapiens) (UniProt P20309); experiment: Inhibition of human muscarinic M3 receptor at 10 uM; in short: as §3
[16] = target: T4, Muscarinic acetylcholine receptor M4 (Homo sapiens) (UniProt P08173); experiment: Inhibition of human muscarinic M4 receptor at 10 uM; in short: as §3
T4 sequence (whole entry): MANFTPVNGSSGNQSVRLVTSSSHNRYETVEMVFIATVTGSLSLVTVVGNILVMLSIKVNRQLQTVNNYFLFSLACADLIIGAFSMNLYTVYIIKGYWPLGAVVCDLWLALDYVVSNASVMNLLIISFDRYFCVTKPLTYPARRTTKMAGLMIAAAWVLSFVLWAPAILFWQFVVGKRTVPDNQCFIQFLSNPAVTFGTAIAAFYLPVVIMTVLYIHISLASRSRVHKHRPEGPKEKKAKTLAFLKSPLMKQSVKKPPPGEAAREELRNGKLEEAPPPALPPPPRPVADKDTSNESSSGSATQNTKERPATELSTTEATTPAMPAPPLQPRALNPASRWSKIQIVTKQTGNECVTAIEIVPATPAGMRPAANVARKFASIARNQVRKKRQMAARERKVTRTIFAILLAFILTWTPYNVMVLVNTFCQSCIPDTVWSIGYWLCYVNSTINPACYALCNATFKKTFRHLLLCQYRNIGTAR

[17] = target: T5, Muscarinic acetylcholine receptor M5 (Homo sapiens) (UniProt P08912); experiment: Inhibition of human muscarinic M5 receptor at 10 uM; in short: as §3
T5 sequence (whole entry): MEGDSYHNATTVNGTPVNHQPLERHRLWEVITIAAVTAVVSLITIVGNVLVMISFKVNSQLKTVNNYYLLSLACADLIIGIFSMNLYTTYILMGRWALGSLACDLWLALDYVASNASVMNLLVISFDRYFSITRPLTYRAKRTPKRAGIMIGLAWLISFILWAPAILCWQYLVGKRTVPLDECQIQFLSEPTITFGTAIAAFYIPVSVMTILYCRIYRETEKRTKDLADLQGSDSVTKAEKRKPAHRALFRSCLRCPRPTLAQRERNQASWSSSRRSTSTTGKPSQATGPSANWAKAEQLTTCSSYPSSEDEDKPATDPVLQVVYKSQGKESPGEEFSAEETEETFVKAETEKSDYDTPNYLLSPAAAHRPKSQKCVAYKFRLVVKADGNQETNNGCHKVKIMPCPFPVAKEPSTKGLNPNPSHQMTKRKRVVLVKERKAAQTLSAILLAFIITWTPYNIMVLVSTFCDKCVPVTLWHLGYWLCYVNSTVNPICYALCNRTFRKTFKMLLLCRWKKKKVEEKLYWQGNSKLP

Chain of Cytochrome P450 2C19 (P33261 whole entry): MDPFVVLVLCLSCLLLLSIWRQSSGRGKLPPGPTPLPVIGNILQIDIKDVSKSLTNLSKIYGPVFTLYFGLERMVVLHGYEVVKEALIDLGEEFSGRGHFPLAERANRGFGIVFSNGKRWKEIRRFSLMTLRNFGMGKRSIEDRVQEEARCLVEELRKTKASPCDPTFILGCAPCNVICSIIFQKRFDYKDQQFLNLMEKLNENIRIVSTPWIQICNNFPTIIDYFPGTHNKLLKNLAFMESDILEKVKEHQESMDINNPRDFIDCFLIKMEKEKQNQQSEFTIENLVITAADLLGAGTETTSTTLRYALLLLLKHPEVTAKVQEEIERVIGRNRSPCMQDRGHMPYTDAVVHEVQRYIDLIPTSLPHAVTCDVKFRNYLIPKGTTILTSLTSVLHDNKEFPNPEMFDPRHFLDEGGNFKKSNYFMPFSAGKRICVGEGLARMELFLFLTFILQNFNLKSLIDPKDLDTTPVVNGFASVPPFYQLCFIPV
Chain of Nitric oxide synthase, inducible (P35228 whole entry): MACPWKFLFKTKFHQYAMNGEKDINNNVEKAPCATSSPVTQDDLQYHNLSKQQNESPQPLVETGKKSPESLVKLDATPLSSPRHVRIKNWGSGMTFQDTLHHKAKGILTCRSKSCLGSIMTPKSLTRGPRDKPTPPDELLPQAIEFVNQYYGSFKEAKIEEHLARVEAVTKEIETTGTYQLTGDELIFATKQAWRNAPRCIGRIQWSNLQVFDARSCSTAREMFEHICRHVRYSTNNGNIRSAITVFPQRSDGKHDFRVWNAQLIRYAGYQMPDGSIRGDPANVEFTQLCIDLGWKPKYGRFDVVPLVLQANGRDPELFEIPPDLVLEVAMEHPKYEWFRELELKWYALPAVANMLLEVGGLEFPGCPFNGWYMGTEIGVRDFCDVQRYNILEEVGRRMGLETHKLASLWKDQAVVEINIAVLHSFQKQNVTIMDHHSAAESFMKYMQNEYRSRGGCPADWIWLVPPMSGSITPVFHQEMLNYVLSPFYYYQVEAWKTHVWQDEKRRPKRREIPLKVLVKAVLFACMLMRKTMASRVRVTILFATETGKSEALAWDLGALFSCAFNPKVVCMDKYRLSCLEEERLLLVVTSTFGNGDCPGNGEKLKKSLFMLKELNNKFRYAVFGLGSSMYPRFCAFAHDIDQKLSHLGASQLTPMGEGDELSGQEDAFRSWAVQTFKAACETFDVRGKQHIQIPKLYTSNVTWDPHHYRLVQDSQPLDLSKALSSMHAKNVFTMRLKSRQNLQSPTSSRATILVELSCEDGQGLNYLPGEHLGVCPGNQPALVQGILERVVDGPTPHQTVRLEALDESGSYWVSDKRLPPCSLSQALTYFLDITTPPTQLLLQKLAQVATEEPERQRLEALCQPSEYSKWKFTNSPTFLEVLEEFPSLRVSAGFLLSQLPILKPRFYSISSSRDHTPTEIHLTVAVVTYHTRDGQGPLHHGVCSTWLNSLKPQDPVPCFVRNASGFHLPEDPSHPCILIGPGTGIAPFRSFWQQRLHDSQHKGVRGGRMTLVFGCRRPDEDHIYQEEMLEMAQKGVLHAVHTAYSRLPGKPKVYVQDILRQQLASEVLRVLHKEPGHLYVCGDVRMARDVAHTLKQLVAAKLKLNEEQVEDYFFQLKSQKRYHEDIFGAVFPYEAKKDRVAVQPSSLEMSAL
Chain of Mu-type opioid receptor (Homo sapiens) (P35372 whole entry): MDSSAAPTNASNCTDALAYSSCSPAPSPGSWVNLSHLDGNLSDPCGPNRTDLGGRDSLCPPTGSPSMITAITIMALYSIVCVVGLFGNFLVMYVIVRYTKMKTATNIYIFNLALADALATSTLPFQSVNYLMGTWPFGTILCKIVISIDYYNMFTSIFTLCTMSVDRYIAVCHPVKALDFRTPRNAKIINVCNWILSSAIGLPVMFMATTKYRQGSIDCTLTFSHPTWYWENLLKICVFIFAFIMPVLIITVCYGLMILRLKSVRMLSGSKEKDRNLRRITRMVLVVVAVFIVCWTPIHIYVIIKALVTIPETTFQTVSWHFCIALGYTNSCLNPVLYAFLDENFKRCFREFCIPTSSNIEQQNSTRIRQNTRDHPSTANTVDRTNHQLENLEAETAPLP
Chain of Cytochrome P450 3A4 (P08684 whole entry): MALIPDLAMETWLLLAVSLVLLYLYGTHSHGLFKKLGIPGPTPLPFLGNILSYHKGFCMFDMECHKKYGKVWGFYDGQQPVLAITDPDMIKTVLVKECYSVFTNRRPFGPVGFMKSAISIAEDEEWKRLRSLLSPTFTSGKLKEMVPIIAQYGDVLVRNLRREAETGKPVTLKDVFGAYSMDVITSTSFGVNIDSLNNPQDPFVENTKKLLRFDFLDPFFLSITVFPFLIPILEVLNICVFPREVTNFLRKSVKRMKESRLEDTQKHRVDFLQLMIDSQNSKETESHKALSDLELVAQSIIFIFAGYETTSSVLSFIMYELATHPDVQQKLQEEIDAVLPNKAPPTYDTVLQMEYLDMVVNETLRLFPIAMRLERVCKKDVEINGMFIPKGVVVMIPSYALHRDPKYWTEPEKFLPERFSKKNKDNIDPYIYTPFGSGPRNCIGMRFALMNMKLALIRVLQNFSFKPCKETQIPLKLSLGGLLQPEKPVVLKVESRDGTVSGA
Chain of Cytochrome P450 2C9 (P11712 whole entry): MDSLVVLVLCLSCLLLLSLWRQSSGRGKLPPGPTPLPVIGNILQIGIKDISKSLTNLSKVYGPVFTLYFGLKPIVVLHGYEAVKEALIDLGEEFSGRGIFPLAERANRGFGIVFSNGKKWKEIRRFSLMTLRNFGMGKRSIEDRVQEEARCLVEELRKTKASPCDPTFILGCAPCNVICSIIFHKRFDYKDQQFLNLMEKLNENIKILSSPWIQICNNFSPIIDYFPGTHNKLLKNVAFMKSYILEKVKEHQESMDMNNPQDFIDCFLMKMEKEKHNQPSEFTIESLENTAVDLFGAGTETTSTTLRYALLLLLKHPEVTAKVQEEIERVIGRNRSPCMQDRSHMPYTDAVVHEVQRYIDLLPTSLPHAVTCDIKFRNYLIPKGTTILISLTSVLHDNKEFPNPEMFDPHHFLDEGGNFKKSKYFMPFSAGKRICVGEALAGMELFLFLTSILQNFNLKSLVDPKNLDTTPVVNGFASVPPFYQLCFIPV
Chain of Cytochrome P450 2D6 (P10635 whole entry): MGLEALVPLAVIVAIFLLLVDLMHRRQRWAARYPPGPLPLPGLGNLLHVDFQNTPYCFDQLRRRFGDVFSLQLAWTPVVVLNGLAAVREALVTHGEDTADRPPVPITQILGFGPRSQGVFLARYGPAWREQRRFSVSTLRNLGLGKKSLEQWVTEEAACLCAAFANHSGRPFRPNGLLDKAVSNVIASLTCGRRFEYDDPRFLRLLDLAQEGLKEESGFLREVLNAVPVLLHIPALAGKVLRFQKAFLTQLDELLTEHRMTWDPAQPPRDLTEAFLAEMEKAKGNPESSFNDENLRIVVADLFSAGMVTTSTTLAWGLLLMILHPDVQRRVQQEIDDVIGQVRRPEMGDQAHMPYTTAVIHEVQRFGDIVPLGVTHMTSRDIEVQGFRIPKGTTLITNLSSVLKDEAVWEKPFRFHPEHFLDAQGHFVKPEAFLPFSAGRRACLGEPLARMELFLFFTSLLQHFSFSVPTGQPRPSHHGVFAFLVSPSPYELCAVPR
Chain of Muscarinic acetylcholine receptor M3 (Homo sapiens) (P20309 whole entry, looked up): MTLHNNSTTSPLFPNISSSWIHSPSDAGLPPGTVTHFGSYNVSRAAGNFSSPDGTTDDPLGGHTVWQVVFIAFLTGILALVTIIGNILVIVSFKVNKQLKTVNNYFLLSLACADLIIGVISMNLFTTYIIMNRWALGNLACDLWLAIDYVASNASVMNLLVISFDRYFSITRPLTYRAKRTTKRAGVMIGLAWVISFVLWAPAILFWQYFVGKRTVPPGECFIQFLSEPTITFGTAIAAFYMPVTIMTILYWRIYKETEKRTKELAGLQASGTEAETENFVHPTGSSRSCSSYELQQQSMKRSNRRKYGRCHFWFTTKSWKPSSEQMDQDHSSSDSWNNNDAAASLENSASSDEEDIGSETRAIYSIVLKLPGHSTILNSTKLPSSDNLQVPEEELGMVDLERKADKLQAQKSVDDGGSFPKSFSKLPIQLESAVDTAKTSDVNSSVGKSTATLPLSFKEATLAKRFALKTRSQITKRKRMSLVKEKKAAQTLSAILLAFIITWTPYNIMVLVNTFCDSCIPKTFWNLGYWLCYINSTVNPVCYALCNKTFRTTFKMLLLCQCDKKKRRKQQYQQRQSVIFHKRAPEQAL
Chain of Sodium-dependent noradrenaline transporter (P23975 whole entry): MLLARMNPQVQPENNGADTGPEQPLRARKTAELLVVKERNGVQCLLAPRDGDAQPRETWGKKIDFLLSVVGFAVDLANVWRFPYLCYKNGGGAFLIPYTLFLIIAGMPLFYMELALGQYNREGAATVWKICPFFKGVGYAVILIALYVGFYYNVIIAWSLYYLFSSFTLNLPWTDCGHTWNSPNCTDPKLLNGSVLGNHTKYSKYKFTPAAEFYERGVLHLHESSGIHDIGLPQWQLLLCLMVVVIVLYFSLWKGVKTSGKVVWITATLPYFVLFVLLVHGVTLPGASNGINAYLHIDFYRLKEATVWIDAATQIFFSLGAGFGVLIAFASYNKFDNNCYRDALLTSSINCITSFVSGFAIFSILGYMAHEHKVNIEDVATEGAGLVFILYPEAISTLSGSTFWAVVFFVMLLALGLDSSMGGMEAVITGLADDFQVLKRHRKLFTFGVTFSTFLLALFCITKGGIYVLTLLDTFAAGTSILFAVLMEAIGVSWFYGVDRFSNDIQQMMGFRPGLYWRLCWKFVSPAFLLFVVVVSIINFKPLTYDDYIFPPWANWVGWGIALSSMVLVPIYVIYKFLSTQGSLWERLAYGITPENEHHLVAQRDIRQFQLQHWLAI

CNC1CCCC(c2c[nH]c3ccc(NC(=N)c4cccs4)cc23)C1.Cl (single isomer, unassigned; (+))
pIC50 [1]: 5.17 | pIC50 [2]: 6.00 | IC50 (Cytochrome P450 1A2): Not Active | IC50 (Cytochrome P450 2C9): Not Active | pIC50 (Cytochrome P450 2C19): < 4.00 | pIC50 (Cytochrome P450 3A4): 4.00 | Activity [3]: Non-toxic | Activity [4]: Non-toxic | Activity (Rattus norvegicus [5]): 96% | Activity (Rattus norvegicus [6]): 90% | Stability (Hepatocyte [7]): Stable | Stability (Hepatocyte [8]): Stable | Stability [9]: Stable | Stability (Hepatocyte [10]): Stable | pIC50 (Cytochrome P450 2D6): 5.29

CNC1CCCC(c2c[nH]c3ccc(NC(=N)c4cccs4)cc23)C1 (single isomer, unassigned; (+))
inhibition [11]: 53% | inhibition [12]: 61% | inhibition [13]: 80% | inhibition [14]: 87% | inhibition [15]: 88% | inhibition [16]: 93% | inhibition [17]: 87%
